Measured values published in PubChem BioAssay.
Inconclusive results are not listed.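 How the source made its calls, unless noted: active means cell viability at or below a set limit in both duplicate runs, the limit being the all-compound median minus 4 SD (cut at about 23% in these data, passing the limit was not always enough); inconclusive means no clear call, values can overlap the other calls; inactive means the rest.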

Assays:
[1] = S. cerevisiae growth inhibition in permissive medium (OD615), pilot counter-assay for S. cerevisiae lifespan shortening project, permissive growth control (AID 705;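 active means growth inhibition above 25% in both replicates, a cutoff set 3 SD above the mean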); details: OD615, 24 h, at 10 µM, stronger effect = higher value
How it was run: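 System: Engineered DeaD yeast | Buffer or medium: SC raffinose/galactose permissive medium | Doses: 10 µM single dose, 0.25% DMSO | Times: 24 h exposure, 30 °C | Measured by: OD615 turbidity read | Read-out: Yeast growth inhibition indicated by reduced 24 h OD615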

[2] = S. cerevisiae growth inhibition in restrictive medium, OD615, pilot screen, restrictive growth control, yeast lifespan reduction project (AID 706;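 active means growth inhibition above a set limit, 3 SD over mean compound inhibition, in both replicates, cut at about 43% in these data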;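 further: modified DeaD lifespan yeast strain shifted to restrictive glucose medium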); details: OD615, 48 h, at 10 µM, stronger effect = higher value
How it was run: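 Assay system: engineered S. cerevisiae DeaD strain; Buffer or medium: CSMM-D glucose medium; Dosing: 10 µM compound, 0.25% DMSO; Times: cell pre-growth 4 h, compound exposure 48 h, 30 °C; Detection: absorbance (optical density) measured at 615 nm.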

[3] = doxorubicin toxicity protection in MRP-1 cells – H69AR cells, CellTiter-Glo, duplicate, MRP-1 activator project, pilot screen (AID 807;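 active means viability increase at or above a cutoff of the median across tested compounds plus 3 SD, cut at about 8.5% in these data, passing the limit was not always enough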;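 further: compound pretreatment 18-22 h then 72 h combined with doxorubicin; 0% = doxorubicin alone and 100% = vehicle without doxorubicin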); details: H69AR viability with doxorubicin, CellTiter-Glo luminescence; at 10 µM; stronger effect = higher value
[4] = viability of HCT116 without oncogenic beta-catenin – human colon tumor cells, pilot screen (AID 823); details: HCT116 beta-catenin knockout viability, CellTiter-Glo, 60 h; at 10 µM; stronger effect = lower value;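 further: 0% = wells killed by 20 µM Hyamine and 100% = untreated DMSO cell wells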
[5] = viability of PTEN-null HCT116 cells – cell-based, HCT116 clonal line, CellTiter-Glo, pilot screen (AID 824;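 active means viability at or below 27.92% in each of two runs, the all-compound median minus 4 SD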;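 further: 0% = 20 µM Hyamine control and 100% = vehicle cell control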); details: HCT116 PTEN-deleted viability, 60 h, at 10 µM, stronger effect = lower value
[6] = RAM pathway blockade in budding yeast – dse1pr::URA3 reporter, 5-FOA selection, pilot screen (AID 869;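 active means inhibition over a set limit, the all-compound mean plus 3 SD, in both replicate runs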;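 further: 0% = DMSO wells with no growth and 100% = 10 µM 1-NA-PP1 with full growth; RAM network block rescues cells from 5-FOA so hits raise OD615 growth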); details: S. cerevisiae dse1pr::URA3 5-FOA growth, OD615, 2 d; at 10 µM; stronger effect = higher value; strain carries analog-sensitive mutant Cbk1 kinase
[7] = RAM signaling pathway blockade in yeast – S. cerevisiae, Pdr1DBD-CYC8 efflux-inhibited sensitized strain, primary screen (AID 1298;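 active means RAM network inhibition above 8.4% in each of two replicates, 3 SD over the compound average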;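 further: 0% = DMSO untreated cells without growth and 100% = 10 µM 1-NA-PP1 full growth; higher means more yeast growth rescued from 5-FOA killing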); details: S. cerevisiae cbk1-as DSE1-URA3 strain, 5-FOA growth OD615, 2 d; at 50 µM; stronger effect = higher value

CSC1=N/C(=C\c2ccc(C)o2)C(=O)S1
inactive: growth inhibition [1] -2.35% | growth inhibition [2] 1.15% | viability increase [3] -2.31% | viability [4] 104% | viability [5] 102% | inhibition [6] 0.93% | RAM network inhibition [7] -0.21%

COC(=O)c1ccc2c(c1)N(Cc1nc(-c3cccc(C)c3)oc1C)C(=O)C1CCCN21 (configuration not stated)
inactive: growth inhibition [1] -13% | growth inhibition [2] -8.79% | viability increase [3] -2.37% | viability [4] 92% | viability [5] 84.3% | inhibition [6] 2.06% | RAM network inhibition [7] 5.71%

CC(CN(C)Cc1ccccc1)OC(=O)C1COc2ccccc2O1 (configuration not stated)
inactive: growth inhibition [1] -9.66% | growth inhibition [2] 6.59% | viability increase [3] 0.39% | viability [4] 101% | viability [5] 102% | inhibition [6] 1.3% | RAM network inhibition [7] 2.25%

O=C(Cc1ccccc1)NCCn1ccc2ccccc21
inactive: growth inhibition [1] -10.7% | growth inhibition [2] -13.2% | viability increase [3] -1.79% | viability [4] 94.6% | viability [5] 88.8% | inhibition [6] 0.01% | RAM network inhibition [7] 3.55%

Cc1cccc(NC(=O)CN2C(=O)COc3ccc(Cl)cc32)c1C
inactive: growth inhibition [1] -3.47% | growth inhibition [2] -2.44% | viability increase [3] -0.9% | viability [4] 87.5% | viability [5] 85.8% | inhibition [6] 2.24% | RAM network inhibition [7] 4.67%

Cc1ccc2[nH]c(=O)c3cc(C(=O)N(C)Cc4ccco4)sc3c2c1
inactive: growth inhibition [1] -11.6% | growth inhibition [2] -4.44% | viability increase [3] -5.5% | viability [4] 71.4% | viability [5] 67.5% | inhibition [6] -0.255% | RAM network inhibition [7] -1.79%

CC(=O)OC(/C(O)=C(\C#N)c1nc2ccccc2[nH]1)c1ccccc1 (configuration not stated)
inactive: growth inhibition [1] 0.55% | growth inhibition [2] 3.63% | viability increase [3] -0.98% | viability [4] 59.6% | viability [5] 54.3% | inhibition [6] 1.63% | RAM network inhibition [7] 3.42%

CC1Cc2nc(SCC(=O)NCCc3ccccc3)n(C)c(=O)c2S1 (configuration not stated)
inactive: growth inhibition [1] -11.5% | growth inhibition [2] -1.29% | viability increase [3] -2.25% | viability [4] 100% | viability [5] 104% | inhibition [6] 1.77% | RAM network inhibition [7] 2.27%

Cc1ccc2cc(CCNS(=O)(=O)c3ccc(F)cc3)c(=O)[nH]c2c1
inactive: growth inhibition [1] -11.5% | growth inhibition [2] -8.69% | viability increase [3] -1.91% | viability [4] 93% | viability [5] 80.5% | inhibition [6] 1.72% | RAM network inhibition [7] 1.31%

CCOC(=O)N1CCN(C(=O)C2CCCN(c3nc4ccc(OCC)cc4s3)C2)CC1 (configuration not stated)
inactive: growth inhibition [1] -6.49% | growth inhibition [2] -7.45% | viability increase [3] -1.32% | viability [4] 90.6% | viability [5] 89.7% | inhibition [6] 0.33% | RAM network inhibition [7] 5.16%

Cn1c(C(=O)NCCCN2CCCC2=O)cc2c(=O)n(C)c3ccccc3c21
inactive: growth inhibition [1] -6.28% | growth inhibition [2] -1.63% | viability increase [3] -4.16% | viability [4] 108% | viability [5] 94.4% | inhibition [6] 1.69% | RAM network inhibition [7] 0.06%

CC(C)c1ccc(NC(=O)c2cnn(-c3ccccc3)c2NC(=O)c2ccco2)cc1
inactive: growth inhibition [1] -2.46% | growth inhibition [2] 0.43% | viability increase [3] -4.1% | viability [4] 89.7% | viability [5] 85.6% | inhibition [6] 1.9% | RAM network inhibition [7] 5.45%

COc1ccc(NC(=O)c2c(NC(=O)CNCc3ccco3)sc3c2CCC3)c(OC)c1
inactive: growth inhibition [1] -3.54% | growth inhibition [2] -19% | viability increase [3] -1.44% | viability [4] 88.7% | viability [5] 79.2% | inhibition [6] 1.43% | RAM network inhibition [7] 5.28%

COC(=O)C1=C(C)N(c2cc(Cl)cc(Cl)c2)C(=O)C1
inactive: growth inhibition [1] -2.8% | growth inhibition [2] -18.3% | viability increase [3] -6.24% | viability [4] 28.2% | viability [5] 45.7% | inhibition [6] 0.14% | RAM network inhibition [7] 2.04%

CCOC(=O)Cn1c(CN2CCc3ccccc3C2)nc2c1c(=O)n(C)c(=O)n2C
inactive: growth inhibition [1] -7.72% | growth inhibition [2] 1.89% | viability increase [3] -0.76% | viability [4] 84.5% | viability [5] 86.1% | inhibition [6] -0.39% | RAM network inhibition [7] 4.64%

CC(=NCCN1CCOCC1)C1=C(O)c2ccccc2C1=O
inactive: growth inhibition [1] -5.16% | growth inhibition [2] -12.6% | viability increase [3] -1.7% | viability [4] 103% | viability [5] 100% | inhibition [6] 1.3% | RAM network inhibition [7] -0.73%

O=C(CSc1nc(-c2ccco2)cc(C(F)(F)F)n1)NC1CCCC1
inactive: growth inhibition [1] -9.81% | growth inhibition [2] 5.25% | viability increase [3] -0.46% | viability [4] 89.3% | viability [5] 89.5% | inhibition [6] 0.995% | RAM network inhibition [7] 1%

O=C(CCCc1ccccc1)NCc1cn2ccsc2n1
inactive: growth inhibition [1] -8.33% | growth inhibition [2] 6.95% | viability increase [3] 0.97% | viability [4] 103% | viability [5] 105% | inhibition [6] 1.31% | RAM network inhibition [7] 5.11%

O=C(O)c1ccccc1C(=O)c1cccs1
inactive: growth inhibition [1] -14.9% | growth inhibition [2] -17.1% | viability increase [3] -0.3% | viability [4] 101% | viability [5] 92.5% | inhibition [6] 0.54% | RAM network inhibition [7] 1.05%

COc1ccc(-c2nc(CS(=O)CC(=O)NCc3cccnc3)c(C)o2)cc1OC (configuration not stated)
inactive: growth inhibition [1] -1.92% | growth inhibition [2] -2.94% | viability increase [3] -2.64% | viability [4] 99.5% | viability [5] 94.8% | inhibition [6] 1.42% | RAM network inhibition [7] 0.68%

Cc1sc2nc(SCC(=O)NCc3ccco3)[nH]c(=O)c2c1C
inactive: growth inhibition [1] -4% | growth inhibition [2] -4.97% | viability increase [3] -3.92% | viability [4] 106% | viability [5] 101% | inhibition [6] 2.67% | RAM network inhibition [7] 5.12%

O=C(c1ccc(COc2ccccc2Cl)o1)N1CCN(c2ccccc2)CC1
inactive: growth inhibition [1] -15.6% | growth inhibition [2] -13.4% | viability increase [3] -4.18% | viability [4] 61.7% | viability [5] 69.7% | inhibition [6] 2.33% | RAM network inhibition [7] 5.58%

Cc1ccc(S(=O)(=O)N2CCCC(C(=O)O)C2)s1 (configuration not stated)
inactive: growth inhibition [1] -4.2% | growth inhibition [2] -4.86% | viability increase [3] 1.27% | viability [4] 97% | viability [5] 99.6% | inhibition [6] 0.59% | RAM network inhibition [7] -1.67%

O=C(Nc1ccc(F)cc1)C1CCCN(S(=O)(=O)c2cccc3cccnc23)C1 (configuration not stated)
inactive: growth inhibition [1] -10.2% | growth inhibition [2] -7.79% | viability increase [3] -0.85% | viability [4] 80.8% | viability [5] 80.3% | inhibition [6] 2.16% | RAM network inhibition [7] 7.62%

O=C(NCc1ccc2c(c1)OCO2)c1ccc(NC(=O)C2CCCO2)cc1 (configuration not stated)
inactive: growth inhibition [1] -11% | growth inhibition [2] -20.2% | viability increase [3] -2.17% | viability [4] 102% | viability [5] 103% | inhibition [6] 3.76% | RAM network inhibition [7] 4.81%

Cc1nc2sc(C(c3cccs3)N3CCN(c4ccccc4)CC3)c(O)n2n1 (configuration not stated)
inactive: growth inhibition [1] 0.19% | growth inhibition [2] 5.34% | viability increase [3] -0.21% | viability [4] 96.5% | viability [5] 94.8% | inhibition [6] 1.19% | RAM network inhibition [7] 2.14%

COC(=O)C1Sc2[nH]c(=O)sc2C(c2ccc(Cl)cc2)C1C(=O)OC (configuration not stated)
inactive: growth inhibition [1] -14.8% | growth inhibition [2] -14.8% | viability increase [3] -5.67% | viability [4] 91.3% | viability [5] 88.7% | inhibition [6] 4.36% | RAM network inhibition [7] 2.45%

O=C(CCc1nc2ccccc2[nH]1)N1CCc2ccccc2C1
inactive: growth inhibition [1] -11.6% | growth inhibition [2] -12.5% | viability increase [3] -1.86% | viability [4] 104% | viability [5] 94.8% | inhibition [6] 0.94% | RAM network inhibition [7] 1.76%

CN(C)S(=O)(=O)Nc1ccc2c(c1)Cc1ccccc1-2
inactive: growth inhibition [1] -17.4% | growth inhibition [2] -9.69% | viability increase [3] -2.09% | viability [4] 92.3% | viability [5] 88.5% | inhibition [6] 1% | RAM network inhibition [7] 4.68%

O=C1CCCc2sccc2N1
inactive: growth inhibition [1] -6.83% | growth inhibition [2] -3.71% | viability increase [3] -1.57% | viability [4] 106% | viability [5] 96.9% | inhibition [6] 0.26% | RAM network inhibition [7] 2.15%

COc1ccc(OC)c2c1sc(=NC(=O)C(C)(C)C)n2C
inactive: growth inhibition [1] -7.64% | growth inhibition [2] 6.31% | viability increase [3] -6.23% | viability [4] 84.1% | viability [5] 79.6% | inhibition [6] 3.72% | RAM network inhibition [7] 6.93%

COc1ccc(N2CC(C(=O)Nc3ccc(S(=O)(=O)Nc4nc(C)cc(C)n4)cc3)CC2=O)cc1 (configuration not stated)
inactive: growth inhibition [1] -8.26% | growth inhibition [2] -7.87% | viability increase [3] -1.39% | viability [4] 100% | viability [5] 91.4% | inhibition [6] 1% | RAM network inhibition [7] 2.5%

CCOC(=O)NC(Nc1nnc(SCC)s1)(C(F)(F)F)C(F)(F)F
inactive: growth inhibition [1] -3.14% | growth inhibition [2] 2.81% | viability increase [3] -2.85% | viability [4] 89.8% | viability [5] 91% | inhibition [6] 1.5% | RAM network inhibition [7] 3.2%

CCn1cc(C2=NC(c3ccccc3)CO2)c2ccccc21 (configuration not stated)
inactive: growth inhibition [1] -11% | growth inhibition [2] -8.14% | viability increase [3] -4.95% | viability [4] 91.6% | viability [5] 83.3% | inhibition [6] 1.46% | RAM network inhibition [7] 0.69%

CCn1c(C(C)NC(=O)Cc2ccccc2)nc2ccccc21 (configuration not stated)
inactive: growth inhibition [1] -12.2% | growth inhibition [2] -17.6% | viability increase [3] -1.21% | viability [4] 99.6% | viability [5] 96% | inhibition [6] 1.83% | RAM network inhibition [7] 4.91%

CCN1C(=O)NC2C1N(S(C)(=O)=O)CCN2S(C)(=O)=O (configuration not stated)
inactive: growth inhibition [1] -1.72% | growth inhibition [2] 2.34% | viability increase [3] -0.57% | viability [4] 108% | viability [5] 92.1% | inhibition [6] 1.29% | RAM network inhibition [7] 4.02%
